Measured values taken from ChEMBL document CHEMBL4261627, “Design, synthesis and anti-melanogenic effect of cinnamamide derivatives” (Bioorg Med Chem, 2018).

Experiments:
[1] = Antioxidant activity assessed as DPPH-radical scavenging activity at 1 mM incubated for 30 mins under dark condition; assay type: functional
Outline: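 DPPH (0.2 mM in methanol, 180 µL) was mixed with 20 µL of compound from a 10 mM DMSO stock, giving 1 mM final. The mix was kept in the dark for 30 min and read at 517 nm, with L-ascorbic acid as reference. % scavenging = (Ac−As)/Ac × 100 against untreated control. Triplicate, mean ± SD.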

[2] = target: T1, Tyrosinase (Mus musculus) (UniProt P11344); assay: Inhibition of tyrosinase in alpha-MSH stimulated mouse B16F10 cells at 10 uM using L-dopa as substrate pretreated for 24 hrs followed by substrate addition and measured after 30 mins
T1 sequence (whole entry): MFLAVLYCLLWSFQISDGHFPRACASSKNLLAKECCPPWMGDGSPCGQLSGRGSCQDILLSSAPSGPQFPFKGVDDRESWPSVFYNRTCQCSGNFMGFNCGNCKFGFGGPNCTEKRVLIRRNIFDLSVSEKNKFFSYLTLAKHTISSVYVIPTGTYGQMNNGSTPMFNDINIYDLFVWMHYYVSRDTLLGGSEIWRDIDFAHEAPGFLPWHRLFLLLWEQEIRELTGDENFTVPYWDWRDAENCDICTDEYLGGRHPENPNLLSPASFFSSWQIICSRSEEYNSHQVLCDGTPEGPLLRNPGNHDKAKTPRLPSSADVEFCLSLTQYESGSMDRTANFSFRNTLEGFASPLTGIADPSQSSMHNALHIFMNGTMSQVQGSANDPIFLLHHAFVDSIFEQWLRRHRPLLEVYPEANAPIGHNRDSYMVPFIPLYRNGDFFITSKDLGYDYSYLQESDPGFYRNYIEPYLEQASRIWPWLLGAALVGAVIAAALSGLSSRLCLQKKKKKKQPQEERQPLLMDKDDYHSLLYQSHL
Outline: (§1)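 Cells were lysed in pH 6.8 phosphate buffer with 0.1 mM PMSF and 1% Triton X-100, frozen at −80 °C, and spun. Supernatant (80 µL) was incubated with 20 µL of 10 mM L-dopa at 37 °C for 30 min and read at 500 nm. Triplicate.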

[3] = system: B16-F10; assay: Antimelanogenic activity in mouse B16F10 cells assessed as inhibition of alpha-MSH-stimulated melanin synthesis at 25 uM measured after 24 hrs; assay type: functional; conditions: B16-F10, 24 h
Outline: (§2)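 B16F10 cells were seeded at 5x10^4 cells/well and grown 24 h at 37 °C in 5% CO2. […] After PBS washes, melanin was dissolved in 1 N NaOH and read as absorbance at 405 nm. Triplicate, mean ± SEM.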

[4] = system: B16-F10; assay: Antimelanogenic activity in mouse B16F10 cells assessed as inhibition of alpha-MSH-stimulated melanin synthesis at 10 uM measured after 24 hrs; assay type: functional, cell-based; outline: as §2
[5] = system: B16-F10; assay: Cytotoxicity against mouse B16F10 cells up to 25 uM after 24 hrs by WST8 assay; assay type: cell-based; conditions: b16-f10, 24 h
Outline: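 B16F10 cells (from DMEM/10% FBS culture) were seeded at 1x10^4 cells/well and held 24 h at 37 °C, 5% CO2. Compound (0, 5, 10, 25 µM) was added for a further 24 h. WST-8 reagent was then applied for 30 min to 2 h at 37 °C and OD read at 450 nm. Viability expressed as % of control; triplicate.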

[6] = target: T1, Tyrosinase (Mus musculus); assay: Inhibition of tyrosinase in alpha-MSH stimulated mouse B16F10 cells using L-dopa as substrate pretreated for 24 hrs followed by substrate addition and measured after 30 mins; outline: as §1
[7] = target: T1, Tyrosinase (Mus musculus); conditions: 400 uM

SMILES	inhibition [1]	inhibition at 25 µM [3]	also measured
O=C(/C=C/c1ccc(O)c(O)c1)N1CCCC1	83.2%		
O=C(/C=C/c1ccc(O)cc1)N1CCCCC1	0.91%		
COc1ccc(/C=C/C(=O)N2CCCC2)cc1O	34.2%		
O=C(/C=C/c1ccc(O)cc1O)N1CCCCC1	30.7%	61.8%	inhibition [2]: 23.3%; inhibition [4]: Dose-dependent effect; Activity [5]: Non-Toxic
O=C(/C=C/c1ccc(O)c(O)c1)N1CCCCC1	82.8%		
COc1ccc(/C=C/C(=O)N2CCCCC2)cc1O	37.6%		
COc1cc(/C=C/C(=O)N2CCCCC2)ccc1O	80.7%	72.7%	inhibition [2]: 44%; inhibition [6]: Dose-dependent effect; inhibition [4]: Dose-dependent effect; Activity [5]: Non-Toxic
O=c1cc(CO)occ1O [KOJIC ACID]		37.6%	
OC[C@H]1O[C@@H](Oc2ccc(O)cc2)[C@H](O)[C@@H](O)[C@@H]1O			inhibition [7]: 51.7%
O=C1O[C@H]([C@@H](O)CO)C(O)=C1O	84.6%		
COc1cc(/C=C/C(=O)N2CCCC2)ccc1O	82.1%		
O=C(/C=C/c1ccc(O)cc1)N1CCCC1	3.51%		
O=C(/C=C/c1ccc(O)cc1O)N1CCCC1	22.3%	78.3%	inhibition [2]: 38.3%; inhibition [6]: Dose-dependent effect; inhibition [4]: Dose-dependent effect; Activity [5]: Non-Toxic
